Like-named read-outs stand apart in the source and are kept apart here.
Legend:
[1] = format: in vivo, Japanese subjects (human); details: single oral 150 mg; for Tmax: both, human, plasma, po, 150 mg, median tmax
Procedure, shortened: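 Renal groups by eGFR from the Japanese creatinine equation. Overnight-fasted subjects received one 150 mg tablet with 150 mL water on Day 1 morning, with no water from 1 h before to 1 h after. Blood was drawn predose, then 0.25–12 h and at 24, 36, 48, 60 and 72 h. Plasma (25 µL) was assayed by validated LC–MS/MS (LLOQ 0.25 ng/mL; linear 0.25–500 ng/mL). AUCinf was regressed on eGFR as a fixed effect.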

[2] = cited from earlier work; for mean urinary excretion: healthy volunteers
[3] = Safety assessment; format: in vivo, Japanese subjects (human); details: single oral 150 mg
Procedure, shortened: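 After an overnight fast, a single oral 150 mg tablet was given. Monitoring covered TEAEs, supine BP and pulse, axillary temperature, haematology, biochemistry, urinalysis and 12-lead ECG up to 7 days post-dose, with follow-up 7 (± 2) days after discharge. TEAEs were coded in MedDRA v17.1. The investigator assigned causality and graded severity by CTCAE v4.0.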

[4] = cited from earlier work

NC(=O)c1cnc2[nH]ccc2c1N[C@@H]1[C@@H]2CC3C[C@H]1C[C@@](O)(C3)C2 [Peficitinib]
Tmax ([1]; across the renal function groups, fasting conditions): 1.5 to 1.75 h
Tmax ([1]; renal impairment groups, fasting): 1.5 h
linear regression of AUCinf, CL/F and eGFR across the renal function groups [1]: no statistically significant slopes
mean urinary excretion ([2]; after 2 weeks of multiple dosing): 15–17%
median tmax ([2]; healthy subjects, fed conditions): 4 h
mean urinary excretion ([2]; single oral dose): 9–15 % of dose
death, serious TEAE or TEAE leading to withdrawal of treatment ([3]; all 31 subjects): No death, serious TEAE or TEAE leading to withdrawal of treatment was reported
ECG results ([3]; all subjects, day of admission and post-dose time points): normal
intensity of TEAEs ([3]; both TEAEs (headache, ALT increased)): mild
vital sign measurements, mean changes from baseline [3]: No clinically significant mean changes from baseline

CCS(=O)(=O)N1CC(CC#N)(n2cc(-c3ncnc4[nH]ccc34)cn2)C1 [baricitinib]
AUC increase compared with subjects with normal renal function ([4]; mild renal impairment): 1.41 fold
Cmax increase compared with subjects with normal renal function ([4]; mild renal impairment): 1.16 fold
AUC increase compared with subjects with normal renal function ([4]; moderate renal impairment): 2.22 fold
Cmax increase compared with subjects with normal renal function ([4]; moderate renal impairment): 1.46 fold
AUC increase compared with subjects with normal renal function ([4]; severe renal impairment): 4.05 fold
Cmax increase compared with subjects with normal renal function ([4]; severe renal impairment): 1.40 fold

Source: PMC6989572 (Clinical Drug Investigation, 2019)
